Data: ChEMBL document CHEMBL1126556, “Novel antiasthmatic agents with dual activities of thromboxane A2 synthetase inhibition and bronchodilation. 1. 2-[2-(1-Imidazolyl)alkyl]-1(2H)-phthalazinones” (J Med Chem, 1993)

Assays:
[1] = species: Cavia porcellus; assay: Tested in vitro for bronchodilatory activity by spontaneous tone inhibition in guinea pig tracheal strips; format: functional; settings: Trachea
[2] = target: T1, Thromboxane-A synthase (Rattus norvegicus) (UniProt P49430); assay: Tested for inhibition of thromboxane A2 (TXA2) production in rat serum by ex vivo assay after peroral dose of 30 mg/kg; format: functional, organism-based; set-up: dose 30 mg/kg
T1 sequence (whole entry): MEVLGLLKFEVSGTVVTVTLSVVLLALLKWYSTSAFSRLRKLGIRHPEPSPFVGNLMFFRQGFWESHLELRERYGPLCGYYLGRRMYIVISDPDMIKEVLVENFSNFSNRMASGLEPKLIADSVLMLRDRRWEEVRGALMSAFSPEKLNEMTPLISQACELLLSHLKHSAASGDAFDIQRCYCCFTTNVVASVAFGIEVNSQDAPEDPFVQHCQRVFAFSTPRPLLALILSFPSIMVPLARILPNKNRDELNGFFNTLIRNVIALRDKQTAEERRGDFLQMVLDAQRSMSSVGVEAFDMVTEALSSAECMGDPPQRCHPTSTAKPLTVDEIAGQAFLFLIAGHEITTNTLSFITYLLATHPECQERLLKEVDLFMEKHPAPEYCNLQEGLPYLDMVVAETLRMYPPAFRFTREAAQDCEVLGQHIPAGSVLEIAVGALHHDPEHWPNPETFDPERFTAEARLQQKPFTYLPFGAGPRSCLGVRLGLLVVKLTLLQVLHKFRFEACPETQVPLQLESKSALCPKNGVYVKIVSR
How it was run: (§1)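 Male SD rats (240–260 g), fasted 20 h, dosed orally in 0.5% carboxymethylcellulose or given vehicle. After 1 h under ether, 2 mL cardiac blood was drawn and clotted 90 min at 37 °C. Serum was EtOH-deproteinized and stored at -20 °C. TXB₂ measured by radioimmunoassay. % inhibition calculated against each vehicle control group.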

[3] = tested on: Cavia porcellus; assay: In vivo inhibitory effect on airway constriction induced by histamine 2-5 micro g/kg iv at 1 min after 10 mg/kg intravenous dose in anesthetized guinea pigs; format: functional
How it was run: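 Male Dunkin-Hartley guinea pigs, anesthetized with pentobarbital 35 mg/kg ip, cannulated at jugular vein and trachea, ventilated at 10 mL/kg and 60 strokes/min. Insufflation pressure recorded continuously by transducer. Histamine given iv every 10 min until the constriction was reproducible. Compound 10 mg/kg iv given 1 min before the next challenge. Result is mean % inhibition against control response, from ≥3 experiments.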

[4] = tested on: Thromboxane-A synthase (Oryctolagus cuniculus); assay: Tested for inhibition of thromboxane A2 (TXA2) production in rabbit by in vitro assay at 1 uM
[5] = Partition coefficient (logP); format: physicochemical; settings: octanol/water
[6] = tested on: Rattus norvegicus; assay: Tested for inhibition of TXA2 production in rat serum by ex vivo assay after peroral dose of 3 mg/kg; format: functional; settings: route oral; how it was run: as §1

SMILES	IC50 [1] [µM]	inhibition [2] [%]	inhibition [4] [%]	logP [5]	inhibition in vivo at 10 mg/kg [3] [%]	inhibition in vivo at 3 mg/kg [6] [%]
O=C(O)c1cccc(-c2nn(CCn3ccnc3)c(=O)c3ccccc23)c1	> 100	–	10	–	33	–
O=c1c2ccccc2c(-c2ccco2)nn1CCn1ccnc1	42.7	–	27	1.52	–	–
O=c1c2ccccc2c(-c2ccncc2)nn1CCn1ccnc1	24	47	27	0.66	100	–
Cc1nn(CCn2ccnc2)c(=O)c2ccccc12	> 100	–	10	0.538	–	–
O=C(O)c1ccc(-c2nn(CCn3ccnc3)c(=O)c3ccccc23)cc1	64.6	–	24	–	21	–
CCOC(=O)c1ccccc1-c1nn(CCn2ccnc2)c(=O)c2ccccc12	60.3	–	64	–	60	–
O=c1c2ccccc2c(-c2cccnc2)nn1CCn1ccnc1	26.9	90	–	0.66	97	63
O=c1c2ccccc2c(-c2ccccn2)nn1CCn1ccnc1	42.7	41	20	0.87	30	–
Cn1c(=O)c2[nH]cnc2n(C)c1=O [AMINOPHYLLINE]	46.8	0	–	–	86	–
CCOC(=O)c1ccc(-c2nn(CCn3ccnc3)c(=O)c3ccccc23)s1	13.2	–	62	–	92	–
O=c1c2ccccc2c(-c2ccccc2)nn1CCCCCn1ccnc1	23.4	–	69	–	–	–
CC(C)Cc1nn(CCn2ccnc2)c(=O)c2ccccc12	12	21	14	2	–	–
O=c1c2ccccc2c(-c2ccc(F)cc2)nn1CCn1ccnc1	15.8	46	33	–	100	–
O=C(O)c1ccc(-c2nn(CCn3ccnc3)c(=O)c3ccccc23)s1	34.7	–	–	–	5	–
O=c1c2ccccc2c(-c2ccccc2)nn1CCCCn1ccnc1	17.4	–	65	–	–	–
O=C(O)c1ccccc1-c1nn(CCn2ccnc2)c(=O)c2ccccc12	49	–	14	–	94	–
CC(=O)c1ccc(-c2nn(CCn3ccnc3)c(=O)c3ccccc23)s1	15.1	5	80	1.51	94	–
O=C(O)/C=C/c1ccc(Cn2ccnc2)cc1 [OZAGREL]	> 1000	–	–	–	0	–
CCc1ccsc1-c1nn(CCn2ccnc2)c(=O)c2ccccc12	18.6	46	68	–	84	–
COc1ccc(-c2nn(CCn3ccnc3)c(=O)c3ccccc23)cc1	25.1	50	74	2.06	0	–

These reach a lower IC50 [1]. Values come first.

IC50 [1] [µM]	inhibition [2] [%]	inhibition [4] [%]	logP [5]	SMILES	inhibition in vivo at 10 mg/kg [3] [%]	inhibition in vivo at 3 mg/kg [6] [%]
6.61	0	53	–	Cc1ccc(-c2nn(CCn3ccnc3)c(=O)c3ccccc23)s1	26	–
10	–	60	–	CCOC(=O)c1ccc(-c2nn(CCn3ccnc3)c(=O)c3ccccc23)cc1	92	–
1	37	49	–	O=c1c2ccccc2c(-c2cccc(C(F)(F)F)c2)nn1CCn1ccnc1	42	–
4.27	–	88	1.94	COc1ccc(-c2nn(CCn3ccnc3)c(=O)c3ccccc23)s1	–	–
3.55	47	22	1.99	O=c1c2ccccc2c(-c2cccs2)nn1CCn1ccnc1	84	–
7.76	55	79	3.17	CCc1ccc(-c2nn(CCn3ccnc3)c(=O)c3ccccc23)cc1	8	–
11.2	–	40	–	O=c1c2ccccc2c(-c2ccc(C(F)(F)F)cc2)nn1CCn1ccnc1	–	–
1.78	52	67	3.02	CCc1ccc(-c2nn(CCn3ccnc3)c(=O)c3ccccc23)s1	96	–
4.47	67	83	2.7	CSc1ccc(-c2nn(CCn3ccnc3)c(=O)c3ccccc23)cc1	73	–
2.04	40	63	–	O=c1c2ccccc2c(-c2ccc(Cl)cc2)nn1CCn1ccnc1	71	–
9.77	–	79	–	O=c1c2ccccc2c(-c2ccccc2)nn1CCCCCCn1ccnc1	–	–
6.46	32	27	–	COc1ccc(-c2nn(CCn3ccnc3)c(=O)c3ccccc23)cc1OC	90	–
0.676	28	32	3.19	O=c1c2ccccc2c(C2CCCCC2)nn1CCn1ccnc1	71	–
5.13	0	76	–	Cc1ccc(-c2nn(CCn3ccnc3)c(=O)c3ccccc23)cc1	94	–
5.62	40	49	–	O=c1c2ccccc2c(Cc2ccc(Cl)cc2)nn1CCn1ccnc1	100	–
2.34	0	55	–	CCOC(=O)c1cccc(-c2nn(CCn3ccnc3)c(=O)c3ccccc23)c1	90	–
8.13	–	63	–	O=c1c2ccccc2c(-c2ccccc2)nn1CCCCCCCCn1ccnc1	–	–
3.89	60	63	–	COc1ccc(-c2nn(CCn3ccnc3)c(=O)c3ccccc23)cc1F	54	–
5.62	68	54	–	CCOc1ccc(-c2nn(CCn3ccnc3)c(=O)c3ccccc23)cc1	87	–
10.7	-5	45	–	O=c1c2ccccc2c(Cc2ccccc2)nn1CCn1ccnc1	98	–
5.89	–	38	2.63	O=c1c2ccccc2c(C2CCCC2)nn1CCn1ccnc1	98	–
7.59	35	29	–	O=c1c2ccccc2c(Cc2cccs2)nn1CCn1ccnc1	100	–
11	–	57	–	O=c1c2ccccc2c(-c2ccccc2)nn1CCCn1ccnc1	–	–
5.37	52	64	–	CC(C)c1ccc(-c2nn(CCn3ccnc3)c(=O)c3ccccc23)cc1	68	–
1.45	15	47	–	O=c1c2ccccc2c(-c2ccc(Cl)s2)nn1CCn1ccnc1	96	–
1.32	0	41	2.14	O=c1c2ccccc2c(-c2ccccc2)nn1CCn1ccnc1	88	–
